From ChEMBL document CHEMBL1938284, “Synthesis and biological activity of novel organoselenium derivatives targeting multiple kinases and capable of inhibiting cancer progression to metastases” (Eur J Med Chem, 2012)

experiment: Antiproliferative activity against human MDA231 cells after 72 hrs by MTT assay; assay type: functional, cell-based; conditions: MDA-MB-231, 72 h
Outline: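 MTT read-out on MDA-231 cells. 1×10^3 exponentially growing cells seeded and incubated 24, 48 and 72 h. Medium replaced with 1 mg/mL MTT for 3–4 h at 37 °C.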

Compared with `CC(=O)OC[C@H]1O[C@@H](n2[se]c3ccccc3c2=O)[C@H](OC(C)=O)[C@@H](OC(C)=O)[C@H]1OC(C)=O`, `CC(=O)OC[C@H]1O[C@@H](OCCn2[se]c3ccccc3c2=O)[C@H](OC(C)=O)[C@@H](OC(C)=O)[C@@H]1OC(C)=O` is 1.7-fold higher in IC50: 21 µM for the first, 35 µM for the second. The first is the more potent here.

First: CC(=O)OC[C@H]1O[C@@H](n2[se]c3ccccc3c2=O)[C@H](OC(C)=O)[C@@H](OC(C)=O)[C@@H]1O[C@@H]1O[C@H](COC(C)=O)[C@@H](OC(C)=O)[C@H](OC(C)=O)[C@H]1OC(C)=O
Second: O=c1c2ccccc2[se]n1[C@@H]1O[C@H](CO)[C@@H](O[C@@H]2O[C@H](CO)[C@H](O)[C@H](O)[C@H]2O)[C@H](O)[C@H]1O
The IC50 of the first is lower: 20 µM for the first, over 100 µM for the second.

`O=c1c2ccccc2[se]n1[C@@H]1O[C@H](CO)[C@H](O)[C@H](O)[C@H]1O` and `O=c1c2ccccc2[se]n1CCO[C@@H]1O[C@H](CO)[C@@H](O)[C@H](O)[C@H]1O` cannot be ordered by IC50: over 100 µM for the first, over 100 µM for the second.

`O=c1c2ccccc2[se]n1[C@@H]1O[C@H](CO)[C@@H](O[C@@H]2O[C@H](CO)[C@@H](O)[C@H](O)[C@H]2O)[C@H](O)[C@H]1O` showed an IC50 of over 100 µM.
